Measurements as given in ChEMBL document CHEMBL1157302, “Quinone reductase induction as a biomarker for cancer chemoprevention” (J Nat Prod, 2006).
Activity calls are given as the source filed them. No cut-off for these calls is given here.

Columns and labels:
[1] = Inhibition of mouse Hepa-1c1c7 cells assessed as cell viability; assay type: functional, cell-based
Procedure, shortened: (§1)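 Cell viability of wild-type and both mutant Hepa 1c1c7 lines measured alongside QR induction; IC50 = half-maximal inhibitory concentration of viability, mean ± SD, n = 2.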

[2] = Chemoprevention index, ratio of IC50 for mouse Hepa-1c1c7 cells to drug level required to double specific NADPH:quinone reductase activity in mouse Hepa-1c1c7 cells; assay type: functional
Procedure, shortened: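 QR induction measured in wild-type Hepa 1c1c7 murine hepatoma cells and two mutant lines (one lacking a functional Ah receptor, one unable to move receptor–ligand complex to the nucleus) by a previously described method; concentrations 2-30 µM; CD = concentration doubling specific QR activity; chemoprevention index = cell-viability IC50 divided by CD.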

[3] = Inhibition of mouse Hepa-1c1c7 TAOc1Bprc1 mutant cells assessed as cell viability; assay type: functional; procedure, shortened: as §1
[4] = Inhibition of mouse Hepa-1c1c7 Bprc1 mutant cells assessed as cell viability; assay type: functional; procedure, shortened: as §1
HepG2 [5] = experiment: Induction of antioxidant response element activity in human HepG2 cells at 10 uM by luciferase based chemiluminescence assay; assay type: functional, cell-based
Procedure, shortened: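 HepG2 human hepatoma cells stably transfected with an ARE-luciferase plasmid were treated with test agent at 10 µM, with DMSO (0.5% final) as vehicle control. Luciferase was read by chemiluminescence and expressed as fold induction over control, as means of three determinations ± SD. Significance was tested by Student's t-test (p < 0.05).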

[6] = Chemoprevention index, ratio of IC50 for mouse Hepa-1c1c7 Bprc1 mutant cells to drug level required to double specific NADPH:quinone reductase activity in mouse Hepa-1c1c7 Bprc1 mutant cells; assay type: functional
Procedure, shortened: (§2)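 Hepa 1c1c7 mutant lines; the index is the IC50 for cell viability (half-maximal inhibition; mean ± SD, n = 2) divided by the concentration that doubles QR specific activity (CD) in the same mutant line.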

HepG2 [7] = experiment: Cytotoxicity against human HepG2 cells at 7.5 to 30 uM; assay type: functional, cell-based
[8] = Inhibition of 7,12-dimethylbenz[a]anthracene-induced preneoplastic lesions in a mouse mammary gland culture at 10 ug/mL; assay type: functional
Rattus norvegicus [9] = experiment: Toxicity in DMBA-induced mammary carcinogenesis in Sprague-Dawley rat assessed as body weight changes up to 20000 mg/kg administered 7 days pre-DMBA challenge continued for 7 days post-DMBA challenge assessed after 120 days; assay type: organism-based; design: dose 20000 mg/kg; conditions: in vivo, 2880 h
Procedure, shortened: (§3)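 Dose-finding prior to tumor study: diets with 1000, 2000, 3000, 4000, 5000 and 20 000 mg/kg diet; toxicity judged by body weight change and necropsy.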

HepG2 [10] = experiment: Induction of antioxidant response element activity in human HepG2 cells by luciferase based chemiluminescence assay; assay type: functional, cell-based
Procedure, shortened: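 HepG2 human hepatoma cells stably transfected with an ARE-luciferase plasmid; treated with 1.9-30 µM test agent, 10 µM 4′-bromoflavone or 10 µM sulforaphane positive controls, DMSO 0.5% final as vehicle control; chemiluminescence luciferase read-out as fold over control; mean of three determinations ± SD, Student's t-test p < 0.05.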

[11] = Chemoprevention index, ratio of IC50 for mouse Hepa-1c1c7 TAOc1Bprc1 mutant cells to drug level required to double specific NADPH:quinone reductase activity in mouse Hepa-1c1c7 TAOc1Bprc1 mutant cells; assay type: functional; procedure, shortened: as §2
Rattus norvegicus [12] = experiment: Inhibition of DMBA-induced mammary carcinogenesis in Sprague-Dawley rat assessed as increase in tumor latency at 5000 mg/kg administered 7 days pre-DMBA challenge continued for 7 days post-DMBA challenge assessed after 120 days; assay type: functional, organism-based; design: dose 5000 mg/kg
Procedure, shortened: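 Female Sprague-Dawley rats given DMBA, as described previously; test agent in diet at 2500 or 5000 mg/kg diet from 7 days before to 7 days after DMBA, then unsupplemented diet; 20 rats/group; tumor latency, incidence over 120 days and body weight recorded.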

Rattus norvegicus [13] = experiment: Toxicity in DMBA-induced mammary carcinogenesis in Sprague-Dawley rat assessed as necropsy up to 20000 mg/kg administered 7 days pre-DMBA challenge continued for 7 days post-DMBA challenge assessed after 120 days; assay type: organism-based; design: dose 20000 mg/kg; conditions: in vivo, 2880 h; procedure, shortened: as §3

O=c1cc(-c2ccc(Br)cc2)oc2ccccc12 gave an IC50 [1] of over 62.5 µM, a Ratio [2] of over 2700 and an IC50 [3] of over 62.5 µM. The IC50 [4] was over 62.5 µM and the Activity (HepG2 [5]) was “Active”.
For O=C(/C=C/c1ccc(O)cc1)c1ccc(O)cc1O [ISOLIQUIRITIGENIN], the Ratio [6] was 2, the IC50 [1] was 19.6 µM and the Activity (HepG2 [7]) was “inactive”. The inhibition at 10 µg/mL [8] was 76%, the Ratio [2] was 11 and the Activity (Rattus norvegicus [9]) was “Non-toxic”. The IC50 [3] was 22 µM, the Activity (HepG2 [10]) was “Dose-dependent effect” and the Ratio [11] was 10. The Activity (Rattus norvegicus [12]) was “Active”, the IC50 [4] was 16.2 µM and the Activity (Rattus norvegicus [13]) was “Non-toxic”.
For C[S+]([O-])CCCCN=C=S (centres undefined) [SULFORAPHANE], the Ratio [6] was 16, the IC50 [1] was 6.3 µM and the Ratio [2] was 21. For the same compound, the IC50 [3] was 5.9 µM, the Ratio [11] was 18 and the IC50 [4] was 7.6 µM. The Activity (HepG2 [5]) was “Active”.
